From ChEMBL document CHEMBL5154669, “G-Quadruplex DNA as a Target in Pathogenic Bacteria: Efficacy of an Extended Naphthalene Diimide Ligand and Its Mode of Action” (J Med Chem, 2022)

Experiments:
DNA = assay: Stabilization of Escherichia coli in G-quadruplex DNA GGG GCG GGG TGG GTT GG assessed as change in melting temperature at 10 uM incubated for 16 hrs by CD melting method
Escherichia coli = assay: Antimicrobial activity against Escherichia coli LMG 8223 assessed as inhibition of bacterial growth in presence of D11 incubated for 20 hrs; settings: LMG 8223, 20 h
Klebsiella aerogenes = assay: Bacteriostatic activity against Enterobacter aerogenes LMG 02094 assessed as inhibition of bacterial growth; type: functional
How it was run: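 A standard MIC plate (128–2 μM, cMHB, 20 h, 37 °C) was read at OD600. Each well then seeded at 10% a fresh compound-free cMHB plate, grown another 20 h at 37 °C and read at OD600. No growth at the same concentration in both plates counted as bactericidal. Growth above the MIC counted as bacteriostatic. Done in triplicate.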

CN(C)CCCn1c(=O)c2ccc3c(=O)n(CCCN(C)C)c(=O)c4c5[nH]c6ccccc6[nH]c5c(c1=O)c2c34.O=C(O)C(F)(F)F.O=C(O)C(F)(F)F
ΔTm (DNA): 18.8 °C
MIC (Escherichia coli): < 0.5 µM
MIC (Klebsiella aerogenes): > 128 µM
